Columns and labels:
Assay type in all cases: in vivo
[1] = tested on: mice; assay: Carrageenan-induced paw edema model; details: dose 10 mg/kg
Procedure, shortened: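 Thirty BALB-c mice randomised into five groups of six. Paw volume by digital plethysmometer at 0, 1, 2, 3, 4 and 5 h; percent inhibition from paw-volume increase, control versus treated. ANOVA/Dunnett's.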

[2] = tested on: mice (BALB-c); assay: Acetic acid-induced writhing assay; details: 10 mg/kg i.p.
Procedure, shortened: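 BALB-c mice of either sex (18–22 g), fasted 2 h, six per group. Writhes counted starting 5 min after acid; percent analgesic effect derived. Mean ± S.E.M., ANOVA with Dunnett's test versus negative control.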

[3] = tested on: mice (BALB-c); assay: Hot plate assay; details: dose 10 mg/kg

Row | Compound | paw volume ([1]; 1 h) | paw volume ([1]; 2 h) | paw volume ([1]; 3 h) | paw volume ([1]; 4 h) | paw volume ([1]; 5 h) | no. of writhing (20 min) [2] | latency of nociceptive response ([3]; 0 min) | latency of nociceptive response ([3]; 30 min) | latency of nociceptive response ([3]; 60 min) | latency of nociceptive response ([3]; 90 min) | latency of nociceptive response ([3]; 120 min)
1 | O=C(O)Cc1ccccc1Nc1c(Cl)cccc1Cl [diclofenac–Na, diclofenac sodium] | 2.283 ± 0.201 | 2.142 ± 0.105 | 2.004 ± 0.224 | 2.010 ± 0.185 | 2.019 ± 0.022 |  |  |  |  |  | 
2 | COc1ccc2c(c1)c(CC(=O)O)c(C)n2C(=O)c1ccc(Cl)cc1 [indomethacin] | 2.462 ± 0.032 | 2.207 ± 0.218 | 2.100 ± 0.122 | 2.128 ± 0.370 | 2.184 ± 0.632 | 17.04 ± 1.22 |  |  |  |  | 
3 | COc1cccc(C2(O)CCCCC2CN(C)C)c1 (stereo not shown) [tramal, tramadol] |  |  |  |  |  |  | 10.32 ± 0.57 s | 26.22 ± 1.07 s | 25.45 ± 2.52 s | 20.37 ± 0.88 s | 20.07 ± 1.66 s

Source: PMC10448495 (ACS Omega, 2023)
